This note sets out measurements from ChEMBL document CHEMBL1687727, “Distinct mode of interaction of a novel ketolide antibiotic that displays enhanced antimicrobial activity” (Antimicrob Agents Chemother, 2009).

Each structure is given as a SMILES string. Converted amounts (≈) assume the structure as drawn. The source made the active and inactive calls. The rule behind the calls is not given here.

The subject of test [1] is Escherichia coli. Put plainly: Antimicrobial activity against chromosomal rrn allele deficient-Escherichia coli TA531 after 15 hrs. The following applies: TA531, 15 h. The format is functional. In a few lines:
(§1)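 E. coli TA531 lacking chromosomal rrn alleles and carrying plasmid-borne wild-type, A2058G or U2609C 23S rRNA. Grown overnight in LB with 100 μg/ml ampicillin, diluted and regrown. MIC was the lowest concentration arresting culture growth.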

Test [2] relates to Escherichia coli. In words: Antimicrobial activity against Escherichia coli TA531 harboring 23S rRNA U2609C mutant after 15 hrs. The format is functional. Conditions: TA531, 15 h. The essentials: as §1
For test [3], the system named is Escherichia coli. In words: Antimicrobial activity against Escherichia coli TA531 harboring 23S rRNA A2058G mutant after 15 hrs. The format is functional. Conditions: TA531, 15 h. The essentials:
as §1

The subject of test [4] is Escherichia coli K-12. Put plainly: Inhibition of poly(U)-dependent synthesis of poly(Phe) using Escherichia coli K-12 70S ribosome U2609C mutant at 50 uM after 1 hr by liquid scintillation counting.
Test [5] has as its system Nucleic Acid. Put plainly: Binding affinity to Escherichia coli K-12 70S ribosome 23S rRNA A2062 mutant assessed as enhancement of DMS-induced modification of 23S rRNA domain V at nucleotides A2062 by primer extension analysis. The format is nucleic-acid assay.
For test [6], the target named is T1, Bacterial 70S ribosome (Bacteria) (UniProt P0A7V0+P60723+P0AG67+P0A7R5+P0A7R9+P0A7S3+P0A7S9+P0AG59+P0ADZ4+P0A7T3+P0AG63+P0A7T7+P0A7U3+P0A7U7+P68679+P0A7V3+P0A7V8+P0A7W1+P02358+P02359+P0A7W7+P0A7X3+P0A7J3+P0A7J7+P0AA10+P0ADY3+P02413+P0ADY7+P0AG44+P0C018+P0A7K6+P0A7L0+P0A7L3+P0AG48+P61175+P0ADZ0+P60624+P68919+P0A7L8+P0A7M2+P0A7M6+P60422+P0AG51+P0A7N1+P0A7M9+P0A7N4+P0A7N9+P0A7P5+P0A7Q1+Q2EEQ2+P0A7Q6+P60438+P62399+P0AG55+P0A7K2). In words: Inhibition of poly(A)-dependent synthesis of poly(Lys) using Escherichia coli K-12 70S ribosome at 20 uM after 1 hr by liquid scintillation counting. The essentials:
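Poly(A)-programmed tight-coupled 70S ribosomes (0.5 μM) were preincubated 10 min at 37°C with antibiotic in buffer A. The mix held [3H]lysine (3 nmol, 500 dpm/pmol), bulk E. coli tRNA, 3 mM ATP, 1.5 mM GTP, 5 mM acetyl phosphate and S-100 fraction. Incubated 1 h at 37°C, followed by hot TCA (with 0.25% sodium wolframate) precipitation onto glass fiber filters and scintillation counting.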

Test [7] has as its system Escherichia coli K-12. Put plainly: Binding affinity to Escherichia coli K-12 Pi complex of 70S ribosome Pi complex A2058G mutant assessed as blockade of tylosin-induced inhibition of AcPhe-puromycin synthesis at 10 uM after 2 mins by liquid scintillation counting. In a few lines:
(§2)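 Pi complexes were formed on ribosomes carrying the A2058G or U2609C mutation (Ac[3H]Phe-tRNA at the P-site of MF-mRNA-programmed 70S; buffer A). Complexes were pre-exposed to antibiotic (final 10 μM) at 37°C for 2 min, then tylosin was added (final 5 μM). They were then reacted with 1 mM puromycin at 37°C for 2 min to measure AcPhe-puromycin formation.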

In test [8] the test system is Escherichia coli K-12. In words: Binding affinity to Escherichia coli K-12 Pi complex of 70S ribosome Pi complex U2609C mutant assessed as blockade of tylosin-induced inhibition of AcPhe-puromycin synthesis at 10 uM after 2 mins by liquid scintillation counting. The essentials: as §2
In test [9] the test system is Nucleic Acid. Put plainly: Binding affinity to Escherichia coli K-12 70S ribosome 23S rRNA A2062 mutant assessed as protection against DMS-induced modification of 23S rRNA domain II at nucleotides A752 and by primer extension analysis. The format is nucleic-acid assay.
Test [10] deals with Nucleic Acid. In words: Binding affinity to Escherichia coli K-12 70S ribosome 23S rRNA assessed as protection against DMS-induced modification of 23S rRNA […] by primer extension analysis. The format is nucleic-acid assay.
Test [11] has as its target T1, Bacterial 70S ribosome (Bacteria). In words: Inhibition of poly(U)-dependent synthesis of poly(Phe) using Escherichia coli K-12 70S ribosome at 20 uM after 30 mins by liquid scintillation counting.
In test [12] the test system is Nucleic Acid. In words: Binding affinity to Escherichia coli K-12 70S ribosome 23S rRNA U2609C mutant assessed as protection against DMS-induced modification of 23S rRNA domain V at nucleotides A2058 and A2059 by primer extension analysis.
Test [13] addresses T1, Bacterial 70S ribosome (Bacteria). Put plainly: Inhibition of Ptase activity of Escherichia coli K-12 70S ribosome.
The subject of test [14] is Escherichia coli K-12. In words: Binding affinity to Escherichia coli K-12 70S ribosome Pi complex assessed as dissociation rate constant at 2 uM.
Test [15] relates to Escherichia coli K-12. Put plainly: Inhibition of poly(U)-dependent synthesis of poly(Phe) using Escherichia coli K-12 70S ribosome A2058 mutant at 50 uM after 1 hr by liquid scintillation counting.
Test [16] has as its target T1, Bacterial 70S ribosome (Bacteria). In words: Inhibition of Escherichia coli K-12 70S ribosome dependent elongation factor G-dependent translocation.
In test [17] the test system is Nucleic Acid. In words: Binding affinity to Escherichia coli K-12 70S ribosome 23S rRNA assessed as protection against CMCT-induced modification of 23S rRNA […] by primer extension analysis. The test is classed as nucleic-acid assay.
For the next test, the target named is Bacterial 70S ribosome. In words: Displacement of [14C]-erythromycin from Escherichia coli K-12 70S ribosome after 10 mins by competitive binding assay. The essentials: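 Tight-coupled 70S ribosomes (0.20 μM final) in buffer A (20 mM HEPES-KOH pH 7.6, 4.5 mM Mg acetate, 150 mM NH4 acetate, polyamines). [14C]-erythromycin held constant at 0.6 μM (150 dpm/pmol) with increasing unlabeled competitor, 10 min at 37°C. Mixture was diluted in cold buffer and filtered through cellulose nitrate, which was washed twice and counted. KD was derived from a competition binding equation.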

In test [18] the test system is Escherichia coli K-12. Put plainly: Binding affinity to Escherichia coli K-12 70S ribosome Pi complex assessed as inhibition of AcPhe-puromycin synthesis at 10 uM after 2 mins by liquid scintillation counting. The essentials:
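Pi complex: Ac[3H]Phe-tRNA bound at the P-site of MF-mRNA-programmed 70S ribosomes (0.3 μM ribosomes, 2.0 μM mRNA, 0.5 μM tRNA; buffer A, pH 7.6, 4.5 mM Mg2+; 37°C 15 min), free of unbound donor. Reacted with 1 mM puromycin at 37°C for 2 min, with or without 10 μM antibiotic. Duplicates.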

In test [19] the target is T1, Bacterial 70S ribosome (Bacteria). Put plainly: Inhibition of tRNA binding to Escherichia coli K-12 70S ribosome.
Test [20] has as its system Escherichia coli K-12. Put plainly: Binding affinity to Escherichia coli K-12 70S ribosome Pi complex assessed as inhibition of AcPhe-puromycin synthesis at 5 uM after 2 mins by liquid scintillation counting.
Test [21] has as its system Nucleic Acid. Put plainly: Binding affinity to Escherichia coli K-12 70S ribosome 23S rRNA assessed as enhancement of DMS-induced modification of 23S rRNA domain II at nucleotides A752 by primer extension analysis. The test is classed as nucleic-acid assay. The essentials:
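70S ribosomes (50 pmol) activated 5 min at 37°C in 20 mM HEPES/KOH pH 7.8, 20 mM MgCl2, 300 mM KCl. Antibiotic added in the same buffer for 10 min at 37°C, then cooled on ice. DMS modification followed, then SDS/EDTA buffer, phenol/chloroform extraction and ethanol precipitation of rRNA. Repeated up to four times.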

By MIC is commonly meant the lowest concentration that inhibits growth of the organism. As a reminder, the Kd is the equilibrium constant for the complex coming apart. A high value points to weaker binding.

Consider `CC[C@H]1OC(=O)[C@H](C)C(=O)[C@H](C)[C@@H](O[C@@H]2O[C@H](C)C[C@H](N(C)C)[C@H]2O)[C@](C)(OC)C[C@@H](C)C(=O)[C@H](C)[C@H]2N(CCCCn3cnc(-c4cccnc4)c3)C(=O)O[C@]12C` [TELITHROMYCIN], for which the minimal inhibitory concentration (MIC) in the test on Escherichia coli [1] is 16 µg/mL (≈ 19.7 µM); with Escherichia coli [2], 64 µg/mL (≈ 78.8 µM); in the test on Escherichia coli [3] it was over 150 µg/mL.
In the case of `C[C@H]1C(=O)O[C@H](CCNC(=O)Cc2cccc(-c3ccco3)c2)[C@@]2(C)OC(=O)N[C@@H]2[C@@H](C)C(=O)[C@H](C)C[C@@](C)(O)[C@H](O[C@@H]2O[C@H](C)C[C@H](N(C)C)C2O)[C@@H](C)C1=O` (stereo partly specified) [KOSAN-1325], the inhibition result (with Escherichia coli K-12 [4]; in test [6]) was “Active” throughout. For the same compound, the MIC is 8 µg/mL (≈ 10 µM) in the test on Escherichia coli [1], 8 µg/mL (≈ 10 µM) in the test with Escherichia coli [2] and over 250 µg/mL in the test with Escherichia coli [3]. For the same compound, the result in the test with Nucleic Acid [5], in the test on Escherichia coli K-12 [7], in the test on Escherichia coli K-12 [8], with Nucleic Acid [9], in the test on Nucleic Acid [10] and with Nucleic Acid [12] was Active. For the same compound, the outcome with Nucleic Acid [17] was Active. The inhibition result (in test [11]; in [13]; in the test with Escherichia coli K-12 [15]; in test [16]; in the test with Escherichia coli K-12 [18]; in test [19]) was “inactive” in each case. The Kdiss in the test with Escherichia coli K-12 [14] was determined as 5e-05 s⁻¹. On Bacterial 70S ribosome, this compound registered a Kd of 7.5 nM.
`CC[C@H]1OC(=O)C[C@@H](O)[C@H](C)[C@@H](O[C@@H]2O[C@H](C)[C@@H](O[C@H]3C[C@@](C)(O)[C@@H](O)[C@H](C)O3)[C@H](N(C)C)[C@H]2O)[C@@H](CC=O)C[C@@H](C)C(=O)/C=C/C(C)=C/[C@@H]1CO[C@@H]1O[C@H](C)[C@@H](O)[C@@H](OC)[C@H]1OC`: the result with Escherichia coli K-12 [20] was Active.
For `CC[C@H]1OC(=O)[C@H](C)[C@@H](O[C@H]2C[C@@](C)(OC)[C@@H](O)[C@H](C)O2)[C@H](C)[C@@H](O[C@@H]2O[C@H](C)C[C@H](N(C)C)[C@H]2O)[C@](C)(O)C[C@@H](C)C(=O)[C@H](C)[C@@H](O)[C@]1(C)O` [ERYTHROMYCIN], the minimal inhibitory concentration (MIC) with Escherichia coli [1] is 128 µg/mL (≈ 174 µM); in the test with Escherichia coli [2], 128 µg/mL (≈ 174 µM); in the test on Escherichia coli [3], over 500 µg/mL. In addition, the inhibition entry in test [6] was “Active”. Also, the result in the test on Escherichia coli K-12 [8], in the test with Nucleic Acid [21] and in the test with Nucleic Acid [12] was Active. The outcome in the test with Nucleic Acid [10], in the test with Nucleic Acid [17] and with Escherichia coli K-12 [18] was inactive. Besides, in test [11], the inhibition result is “inactive”. In addition, at Bacterial 70S ribosome, the dissociation constant (Kd) was determined as 15 nM.
